For test [1], the system named is Rattus norvegicus. Kind of test: Tested for intravenous antidiuretic activity in rats. The class given is functional, Urine. Also noted: unit: U/mg. A digest of the protocol:
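Intravenous antidiuretic assay in rats under ethanol anesthesia. Agonistic activity is expressed in units per milligram.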

Test [2] has as its system Rattus norvegicus. Kind of test: Tested for intravenous anti-vasopressor pA2 effect in rats. The class given is functional, organism-based. Particulars: for Kb: Rattus norvegicus, read-out: pA2 (converted). A digest of the protocol:
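Vasopressor assay in rats pretreated with phenoxybenzamine under urethane anesthesia, using intravenous injections. The pA2 is derived by the Schild method for each assay group and reported as mean ± SE, with the number of assays given.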

Test [3] concerns Rattus norvegicus. As to the kind of experiment: Tested for intravenous anti-oxytocic effect in the absence of Mg2+ in rats; agonist at concentration of 8 units/kg. It is filed as functional, organism-based. The note with it: filed as agonist.
For test [4], the species on record is Rattus norvegicus. As to the kind of experiment: Tested for […] anti-oxytocic effect in the absence of Mg2+ in rats. The class given is functional, organism-based. Particulars: for Kb: Rattus norvegicus, read-out: pA2 (converted). In short, it runs like this: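 Isolated rat uterus in vitro in a medium without Mg2+. Antagonism is expressed as pA2 by the Schild method, computed per assay group, with mean ± SE and the number of assays.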

Test [5] relates to Rattus norvegicus. Kind of test: Tested for intravenous anti-oxytocic effect in in vivo in rats. The class given is functional, organism-based. Particulars: read-out: pA2 (converted). In short, it runs like this: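 Rat uterus in situ; antagonism expressed as pA2 by the Schild method, calculated for each assay group and reported as mean ± SE, with the number of assays given.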

The subject of test [6] is Rattus norvegicus. As to the kind of experiment: Tested for intravenous anti-oxytocic effect in the presence of Mg2+ in rats. Particulars: read-out: pA2 (converted). It is filed as functional, organism-based.
Test [7] deals with Rattus norvegicus. Kind of test: Tested for intravenous anti-vasopressor pA2 effect in rats; agonist at concentration of 4 units/mg. Particulars: filed as agonist.
Test [8] relates to Rattus norvegicus. As to the kind of experiment: Tested for intravenous anti-vasopressor pA2 effect in rats; agonist at concentration of 346 units/kg. The class given is functional, organism-based. The note with it: filed as agonist, in the assay text read “346 units/mg” for “346 units/kg”. In short, it runs like this:
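Vasopressor assay in rats anesthetized with urethane and pretreated with phenoxybenzamine, with intravenous injections. Antagonism is expressed as pA2, calculated by Schild's method for each assay group and reported as mean ± SE, with the number of assays given.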

The test system of test [9] is Rattus norvegicus. As to the kind of experiment: Tested for intravenous anti-oxytocic effect in the absence of Mg2+ in rats; agonist at concentration of 47 units/kg. Particulars: filed as agonist. It is filed as functional, organism-based.

Each structure is given as a SMILES string. Starred links: 1 amine or outer side, 2 acyl side, 3 side chain; linkers in the order of their positions; H or OH if unused. Positions of bridges follow the written chain, without caps; N, C: chain ends. Non-standard residues stand in square brackets, D forms with d. Residues, ends and D or L forms follow the SMILES beside them. X1 = O=C(CC1(S[*:2])CCCCC1)[*:1]; X2 = CC(C)(CC(=O)[*:1])S[*:2]; Mpa = O=C(O)CCS

On to `CC(C)[C@@H]1NC(=O)[C@H](Cc2ccccc2)NC(=O)[C@H](Cc2ccc(O)cc2)NC(=O)CCSSC[C@@H](C(=O)N2CCC[C@H]2C(=O)N[C@H](CCCNC(=N)N)C(=O)NCC(N)=O)NC(=O)[C@H](CC(N)=O)NC1=O` ([Mpa]YFVNCP[dR]G-NH2; disulfide 1-6), for which the Antidiuretic activity in test [1] is listed as 1230. The Kb in test [2] was 93.3 nM. In addition, in test [3], the pA2 (usually a measure of antagonist potency on a negative log scale) was “agonist at concentration of 8 units/kg”.
With `CC(C)[C@@H]1NC(=O)[C@H](Cc2ccccc2)NC(=O)[C@H](Cc2ccc(O)cc2)NC(=O)CC(C)(C)SSC[C@@H](C(=O)N2CCC[C@H]2C(=O)N[C@H](CCCN=C(N)N)C(=O)NCC(N)=O)NC(=O)[C@H](CC(N)=O)NC1=O` (YFVNCP[dR]G-NH2; linker N-5 via X2) [listing 1 of 2 here], the Kb in test [2] is 15.1 nM; in test [4], 58.9 nM.
On to `CC(C)[C@@H]1NC(=O)[C@H](Cc2ccccc2)NC(=O)[C@H](Cc2ccc(O)cc2)NC(=O)CC2(CCCCC2)SSC[C@@H](C(=O)N2CCC[C@H]2C(=O)N[C@H](CCCN=C(N)N)C(=O)NCC(N)=O)NC(=O)[C@H](CC(N)=O)NC1=O` (YFVNCP[dR]G-NH2; linker N-5 via X1) [listing 1 of 2 here], for which the Kb is 20.9 nM in test [2] and 240 nM in [4].
Turning to `COc1ccc(C[C@@H]2NC(=O)CCSSC[C@@H](C(=O)N3CCC[C@H]3C(=O)N[C@@H](CCCN=C(N)N)C(=O)NCC(N)=O)NC(=O)[C@H](CC(N)=O)NC(=O)[C@H](CCC(N)=O)NC(=O)[C@H](Cc3ccccc3)NC2=O)cc1` [listing 1 of 2 here], the Kb in test [4] was 38.9 nM.
In [1], `NC(=O)CC[C@@H]1NC(=O)[C@H](Cc2ccccc2)NC(=O)[C@H](Cc2ccc(O)cc2)NC(=O)CC2(CCCCC2)SSC[C@@H](C(=O)N2CCC[C@H]2C(=O)N[C@@H](CCCN=C(N)N)C(=O)NCC(N)=O)NC(=O)[C@H](CC(N)=O)NC1=O` (YFQNCPRG-NH2; linker N-5 via X1) [listing 1 of 2 here] registered an Antidiuretic activity of 0.033.
On the same count and under the same terms, to `CC(C)[C@@H]1NC(=O)[C@H](Cc2ccccc2)NC(=O)[C@H](Cc2ccc(O)cc2)NC(=O)CC2(CCCCC2)SSC[C@@H](C(=O)N2CCC[C@H]2C(=O)N[C@H](CCCN=C(N)N)C(=O)NCC(N)=O)NC(=O)[C@H](CC(N)=O)NC1=O` (YFVNCP[dR]G-NH2; linker N-5 via X1) [listing 2 of 2 here] belongs 0.1.
On to `NC(=O)CC[C@@H]1NC(=O)[C@H](Cc2ccccc2)NC(=O)[C@H](Cc2ccc(O)cc2)NC(=O)CC2(CCCCC2)SSC[C@@H](C(=O)N2CCC[C@H]2C(=O)N[C@@H](CCCN=C(N)N)C(=O)NCC(N)=O)NC(=O)[C@H](CC(N)=O)NC1=O` (YFQNCPRG-NH2; linker N-5 via X1) [listing 2 of 2 here], for which the Kb in test [2] was 4.47 nM; in test [5] it was 162 nM; in test [6], 64.6 nM.
`COc1ccc(C[C@@H]2NC(=O)CC(C)(C)SSC[C@@H](C(=O)N3CCC[C@H]3C(=O)N[C@@H](CCCN=C(N)N)C(=O)NCC(N)=O)NC(=O)[C@H](CC(N)=O)NC(=O)[C@H](CCC(N)=O)NC(=O)[C@H](Cc3ccccc3)NC2=O)cc1` (Y(Me)FQNCPRG-NH2; linker N-5 via X2) [listing 1 of 2 here] displayed an Antidiuretic activity in test [1] of 3.5.
As to `COc1ccc(C[C@@H]2NC(=O)CCSSC[C@H](C(=O)N3CCC[C@H]3C(=O)N[C@@H](CCCN=C(N)N)C(=O)NCC(N)=O)NC(=O)[C@H](CC(N)=O)NC(=O)[C@H](CCC(N)=O)NC(=O)[C@H](Cc3ccccc3)NC2=O)cc1`, the pA2 entry in test [7] is “agonist at concentration of 4 units/kg”.
`COc1ccc(C[C@@H]2NC(=O)CC3(CCCCC3)SSC[C@@H](C(=O)N3CCC[C@H]3C(=O)N[C@@H](CCCN=C(N)N)C(=O)NCC(N)=O)NC(=O)[C@H](CC(N)=O)NC(=O)[C@H](CCC(N)=O)NC(=O)[C@H](Cc3ccccc3)NC2=O)cc1` (Y(Me)FQNCPRG-NH2; linker N-5 via X1) returned an Antidiuretic activity in test [1] of 0.31. The pA2 in [2] is recorded as 8.67; in [4], 8.13. The Kb in [2] is 2.4 nM; in test [5] it was 240 nM; in [6] it was 57.5 nM; in [4] it was 7.41 nM.
In [1], `N=C(N)NCCC[C@@H](NC(=O)[C@@H]1CCCN1C(=O)[C@@H]1CSSCCC(=O)N[C@@H](Cc2ccc(O)cc2)C(=O)N[C@@H](Cc2ccccc2)C(=O)N[C@@H](CCC(N)=O)C(=O)N[C@@H](CC(N)=O)C(=O)N1)C(=O)NCC(N)=O` [DESMOPRESSIN] came in with an Antidiuretic activity of 1745. Besides, the pA2 result in [8] and in test [9] was “Agonist” each time.
On to `COc1ccc(C[C@@H]2NC(=O)CC(C)(C)SSC[C@@H](C(=O)N3CCC[C@H]3C(=O)N[C@@H](CCCN=C(N)N)C(=O)NCC(N)=O)NC(=O)[C@H](CC(N)=O)NC(=O)[C@H](CCC(N)=O)NC(=O)[C@H](Cc3ccccc3)NC2=O)cc1` (Y(Me)FQNCPRG-NH2; linker N-5 via X2) [listing 2 of 2 here], for which the Kb is 20.4 nM in test [2] and 24.5 nM in test [4].
Take `CC1(C)CC(=O)N[C@@H](Cc2ccc(O)cc2)C(=O)N[C@@H](Cc2ccccc2)C(=O)N[C@@H](CCC(N)=O)C(=O)N[C@@H](CC(N)=O)C(=O)N[C@H](C(=O)N2CCC[C@H]2C(=O)N[C@@H](CCCN=C(N)N)C(=O)NCC(N)=O)CSS1` (YFQNCPRG-NH2; linker N-5 via X2) [listing 1 of 2 here]: the Antidiuretic activity in [1] is on record as 42.
As to `CC(C)[C@@H]1NC(=O)[C@H](Cc2ccccc2)NC(=O)[C@H](Cc2ccc(O)cc2)NC(=O)CC(C)(C)SSC[C@@H](C(=O)N2CCC[C@H]2C(=O)N[C@H](CCCN=C(N)N)C(=O)NCC(N)=O)NC(=O)[C@H](CC(N)=O)NC1=O` (YFVNCP[dR]G-NH2; linker N-5 via X2) [listing 2 of 2 here], the Antidiuretic activity in [1] was found to be 123.
For `CC1(C)CC(=O)N[C@@H](Cc2ccc(O)cc2)C(=O)N[C@@H](Cc2ccccc2)C(=O)N[C@@H](CCC(N)=O)C(=O)N[C@@H](CC(N)=O)C(=O)N[C@H](C(=O)N2CCC[C@H]2C(=O)N[C@@H](CCCN=C(N)N)C(=O)NCC(N)=O)CSS1` (YFQNCPRG-NH2; linker N-5 via X2) [listing 2 of 2 here], the Kb in test [2] was 35.5 nM; in test [4], 117 nM.
As to `COc1ccc(C[C@@H]2NC(=O)CCSSC[C@@H](C(=O)N3CCC[C@H]3C(=O)N[C@@H](CCCN=C(N)N)C(=O)NCC(N)=O)NC(=O)[C@H](CC(N)=O)NC(=O)[C@H](CCC(N)=O)NC(=O)[C@H](Cc3ccccc3)NC2=O)cc1` [listing 2 of 2 here], in [1], the Antidiuretic activity was determined as 830.
